Kir21 block: blocks the mouse Kir2.1 inward-rectifier potassium channel. P35561. HEK293-Kir2.1, FluxOR thallium flux fluorescence; active compounds read low. B-score at 10 µM. 310,000 compounds, 0.85% hits. AID 1672;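 active = fluorescence ratio B-score at or below minus 3 SD of library scores, with starting-brightness B-score within 2 SD, cut at about -4.2 in these data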;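 note: channel flux triggered by added potassium and thallium sulfate stimulus; B-score of peak minus minimum fluorescence over baseline after thallium stimulus; more negative B-score means stronger Kir2.1 block with less thallium influx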
hERG protect: compounds protecting human hERG from proarrhythmic drug block. CHO-hERG, FluxOR thallium flux, dofetilide IC70 present. 310,000 compounds, 0.51% hits. activation (rescue from dofetilide block), less the hit threshold, % at 10 µM. Q12809. AID 1511;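 active = activation above the mean of controls blocked by dofetilide plus 5 SD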;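 note: thallium influx through hERG after potassium depolarization seen as dye fluorescence rise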
KCNK9 inh: human KCNK9 channel inhibition; Q9NPC2; HEK293 KCNK9, FluxOR thallium flux fluorescence; active compounds read low; B-score at 10 µM; 310,000 compounds, 1.2% hits;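 active = ratio B-score over 3 SD below the library mean, with starting fluorescence within 5 SD of its mean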;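 note: negative B-score means less thallium flux so channel inhibition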
KCNQ1 block: blocks the human KCNQ1 potassium channel | CHO-K1 KCNQ1, FluxOR thallium flux fluorescence; active compounds read high | B-score at 10 µM | 310,000 compounds, 1.3% hits | AID 2642;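 active = compounds whose thallium flux B-score, printed positive for inhibition, exceeds three library SD while starting fluorescence stays within three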;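 note: channel opened by potassium depolarization with thallium stimulus after 20 min compound exposure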
KCNQ1 act: potentiates or activates the human KCNQ1 potassium channel | B-score at 10 µM | 310,000 compounds, 0.35% hits | CHO-K1 KCNQ1, thallium flux FluxOR fluorescence; active compounds read high | P51787;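 active = fluorescence ratio B-score, a plate-corrected score, at least three library SD, with initial intensity B-score within 5 SD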
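Assay system: CHO-K1 cells stably expressing KCNQ1; Medium: assay buffer with matched DMSO; Also added: K+/Tl+ depolarizing stimulus; Dosing: single dose; Timing: dye 90 min, compound 20 min, room temperature; Measured by: kinetic FluxOR thallium fluorescence, 10-s 1-Hz baseline, 110-s post-stimulus read; Read-out: peak-minus-minimum fluorescence over initial fluorescence, negative-control normalized, B-scored.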
KCNK3 block: human KCNK3 channel inhibition, primary screen. 340,000 compounds, 0.84% hits. CHO-KCNK3 thallium flux, FluxOR fluorescence; active compounds read low. O14649. AID 602410. B-score at 10 µM;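 active = B-score under library mean minus 4 SD, starting fluorescence ratio at most library mean plus 5 SD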;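 note: more negative B-score means stronger inhibition of thallium flux through KCNK3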
Target sequence (O14649 whole entry, looked up): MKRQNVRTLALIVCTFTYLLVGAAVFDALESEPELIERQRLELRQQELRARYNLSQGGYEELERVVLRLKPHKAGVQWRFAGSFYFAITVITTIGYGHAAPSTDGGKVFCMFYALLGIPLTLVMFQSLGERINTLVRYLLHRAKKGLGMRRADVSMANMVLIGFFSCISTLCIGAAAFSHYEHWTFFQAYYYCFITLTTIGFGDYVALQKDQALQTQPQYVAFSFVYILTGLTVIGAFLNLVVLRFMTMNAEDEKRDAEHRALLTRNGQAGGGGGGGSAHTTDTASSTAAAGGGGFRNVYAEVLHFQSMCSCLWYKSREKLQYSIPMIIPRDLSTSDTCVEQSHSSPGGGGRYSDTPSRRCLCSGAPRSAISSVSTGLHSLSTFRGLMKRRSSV
KCNK9 block conf: human KCNK9 inhibitor confirmation | shares compounds with KCNK9 inh | HEK293 KCNK9 cells, FluxOR thallium flux fluorescence | inhibition, % at 10 µM | 4,900 compounds, 43% hits;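 active = thallium signal inhibited by more than 5 SD of the compound-free buffer control wells, on both duplicate plates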;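 note: 0% = assay buffer control wells without compound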
Kir2-1 spec: mouse Kir2.1 off-target activity of KCNK9 modulators. shares compounds with KCNK9 inh. inhibition, % at 10 µM. Kir2.1 cells, FluxOR thallium flux fluorescence. AID 492993. 4,900 compounds, 4% hits;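 active = thallium signal drop more than 5 SD beyond the mean of the no-compound control wells, seen in both duplicate plates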;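 note: signal is fluorescence rise after thallium addition divided by baseline fluorescence; plate controls were assay buffer only for no effect and full block by chlorpromazine control for full effect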
KCNK9 uninduced: non-induced cell nonspecific activity of KCNK9 modulators. shares compounds with KCNK9 inh. non-induced KCNK9-HEK293, FluxOR thallium flux. inhibition, % at 10 µM. 4,900 compounds, 40% hits;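 active = thallium signal drop beyond 5 SD of the untreated control mean, on both duplicate plates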;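 note: plate controls were buffer only IC0 wells for no effect and SID17386958 at its maximal inhibitory level for full effect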
An asterisk follows results filed as active; i = inactive; / = not tested or not shown. Shown are actives, neighbours in structure and some others; about 3.7% of the full set was active somewhere.

SMILES	Kir21 block	hERG protect	KCNK9 inh	KCNQ1 block	KCNQ1 act	KCNK3 block	KCNK9 block conf	Kir2-1 spec	KCNK9 uninduced
O=C(O)c1ccccc1-c1ccc(/C=C/c2cc(C(F)(F)F)[nH]c(=O)n2)o1	-14	-43	i	i	i	i	/	/	/
COc1ccc(Nc2nc(-c3cccc([N+](=O)[O-])c3)nc3ccccc23)c(OC)c1	-1.5	-12	i	i	i	i	/	/	/
O=[N+]([O-])c1ccc(N2CCOCC2)cc1SCc1ccco1	-1.2	-2	i	i	i	i	/	/	/
COC(=O)c1cc2occc2n1Cc1nc(-c2cccc(Cl)c2)oc1C	-1.5	-9	-9.3*	i	i	i	i	i	24%*
C=Cc1ccc(Cn2nc(-c3ccc(C)cc3)ccc2=O)cc1	2.6	-5	i	i	i	i	i	i	i
CC(CCc1ccccc1)NC(=O)COC(=O)C1CCC(C(C)(C)C)CC1 (stereo not drawn)	-1.4	-10	i	i	i	i	i	i	i
FC(F)(F)c1nnc(-c2ccccc2)nc1Sc1ccccc1	-0.76	-4	i	i	i	i	/	/	/
OCCN1CCN(C2Cc3cc(Cl)ccc3Sc3ccc(Cl)cc32)CC1 (stereo not drawn) (tested in a mixture with another compound)	-2	-22	-8.6*	7*	i	i	i	i	i
COc1cc(OC)cc(C(=O)NCC2CCCN(Cc3cccc(C(C)=O)c3)C2)c1 (stereo not drawn)	1.8	-10	i	i	i	i	/	/	/
CNS(=O)(=O)c1cccc(C(=O)OCc2cc(Cl)cc3c2OCOC3)c1	-0.27	-9	-13*	i	i	i	48%*	i	i
O=C(Cc1c(F)c(F)c(F)c(F)c1F)Nc1nc(-c2ccccc2)cs1	0.72	-10	i	i	i	i	/	/	/
O=[N+]([O-])c1ccc(SCc2ccco2)cc1N1CCOCC1	-2.8	0	i	i	i	i	i	i	i
Cc1cc(N2CCC(C)CC2)c(F)cc1[N+](=O)[O-]	0.19	-7	i	i	i	i	/	/	/
CC(Sc1ccc([N+](=O)[O-])cn1)C(=O)Nc1nccs1 (stereo not drawn)	-1.2	-6	i	i	i	i	/	/	/
O=C(OCc1ccc(Cl)cc1)c1cccnc1Cl	0.73	-3	i	i	i	i	/	/	/
CCN(C(=O)CSc1nc2ccc(O)cc2c(=O)n1-c1ccc(OC)c(OC)c1)C1CCS(=O)(=O)C1 (stereo not drawn)	/	/	/	/	/	i	/	/	/
C/C(=N/NC(=O)c1cc2ccccc2cc1O)C1C(=O)c2ccccc2C1=O	-1.1	-16	i	i	i	i	/	/	/
CC(C)(C)OC(=O)N1Cc2ccccc2C[C@H]1C(=O)NC1CCCC1	-0.09	-6	i	i	i	i	/	/	/
O=C(OCc1ccccc1)N(CCF)c1cn(Cc2ccccc2)c(=O)n(Cc2ccccc2)c1=O	/	/	/	/	/	i	/	/	/
Cc1cc(C)c(-c2csc(NC(=O)COC(=O)c3ccc4c(c3)OCO4)n2)c(C)c1	-1.1	-3	i	i	i	i	i	i	i
C#CCN(C(=O)c1cc(COc2ccc(C)c(C)c2)on1)C1CCCCC1	0.81	-13	i	6*	i	i	i	i	i
COc1ccc(S(=O)(=O)NCC2CCCO2)c(Cl)c1Cl (stereo not drawn)	0.23	2	i	i	i	i	/	/	/
CC(C(=O)NC(=O)NC1CCCCC1)N1CCN(C(c2ccccc2)c2ccccc2)CC1 (stereo not drawn)	0	-14	i	i	i	i	i	i	i
CCN1C(=O)[C@H]2[C@@H](c3ccc(-c4ccc(Cl)c(Cl)c4)c(OC)c3)N[C@@](Cc3ccccc3)(C(=O)OC)[C@H]2C1=O	-0.16	-10	i	i	i	i	/	/	/
NC(C(=O)O)C1ON=C(Cl)C1O (stereo not drawn)	/	/	/	/	/	i	/	/	/
SMILES	Kir21 block	hERG protect	KCNK9 inh	KCNQ1 block	KCNQ1 act	KCNK3 block	KCNK9 block conf	Kir2-1 spec	KCNK9 uninduced
CCCCCCC1(C)NC(=S)N(c2ccccc2)N1 (stereo not drawn)	-0.9	-3	i	i	i	i	/	/	/
Cc1ccccc1Nc1nnc(SCC2CCCCO2)s1 (stereo not drawn)	-0.84	-6	-8.8*	i	i	i	i	i	i
COc1ccc(-n2c(CCc3ccccc3)nnc2SCC(=O)c2ccccc2)cc1	0	-2	i	i	i	i	i	i	i
COc1ccc(C)cc1NC1=C(Cl)C(=O)N(C2CCCCC2)C1=O	0.43	-10	-17*	i	i	i	64%*	i	44%*
COc1ccc(-n2c(CCc3ccccc3)nnc2SCC(=O)NCc2ccccc2)cc1	-4.9*	-16	i	i	i	i	i	i	i
O=S(=O)(c1ccccc1)N1N=C(c2cccs2)CC1c1ccc(Br)cc1 (stereo not drawn)	0.11	-11	-13*	i	i	i	37%*	i	44%*
Cc1ccc(C(=O)NCc2ccccc2)cc1Br	1.4	-10	i	i	i	i	/	/	/
Fc1ccccc1C1c2[nH]c3ccccc3c2CCN1Cc1ccoc1 (stereo not drawn)	-1.6	-7	i	i	i	i	/	/	/
COc1ccc2c(/C=C/c3cc[n+](C)cc3)c[nH]c2c1	0.02	-14	i	i	i	i	/	/	/
CCCCCCCCn1c(N2CCN(c3cccc(Cl)c3)CC2)nc2c1c(=O)[nH]c(=O)n2C	0.64	-10	i	i	i	i	/	/	/
O=C1CC(N(CCc2ccccc2)C(=S)Nc2cc(Cl)ccc2Cl)C(=O)N1c1c(Cl)cccc1Cl (stereo not drawn)	1	-4	-9.6*	i	i	i	42%*	i	i
CN(Cc1cnccn1)Cc1cn(Cc2ccccc2)nc1-c1ccc2c(c1)OCO2	-1.2	-16	i	i	i	i	i	i	i
